Measured values as given in ChEMBL document CHEMBL4477236 (ACS Med Chem Lett, 2016).
pEC50, pIC50: −log10 of the molar value. The source made the active and inactive calls. The calls are words filed in the database; no cut-off is given here.

biological target: T1, Androgen receptor (Homo sapiens) (UniProt P10275); assay: Inhibition of DHT-induced androgen receptor transactivation in human LNCaP cells at 10 uM after 24 hrs by luciferase reporter gene assay relative to control; type: cell-based; conditions: not given
T1 sequence (whole entry): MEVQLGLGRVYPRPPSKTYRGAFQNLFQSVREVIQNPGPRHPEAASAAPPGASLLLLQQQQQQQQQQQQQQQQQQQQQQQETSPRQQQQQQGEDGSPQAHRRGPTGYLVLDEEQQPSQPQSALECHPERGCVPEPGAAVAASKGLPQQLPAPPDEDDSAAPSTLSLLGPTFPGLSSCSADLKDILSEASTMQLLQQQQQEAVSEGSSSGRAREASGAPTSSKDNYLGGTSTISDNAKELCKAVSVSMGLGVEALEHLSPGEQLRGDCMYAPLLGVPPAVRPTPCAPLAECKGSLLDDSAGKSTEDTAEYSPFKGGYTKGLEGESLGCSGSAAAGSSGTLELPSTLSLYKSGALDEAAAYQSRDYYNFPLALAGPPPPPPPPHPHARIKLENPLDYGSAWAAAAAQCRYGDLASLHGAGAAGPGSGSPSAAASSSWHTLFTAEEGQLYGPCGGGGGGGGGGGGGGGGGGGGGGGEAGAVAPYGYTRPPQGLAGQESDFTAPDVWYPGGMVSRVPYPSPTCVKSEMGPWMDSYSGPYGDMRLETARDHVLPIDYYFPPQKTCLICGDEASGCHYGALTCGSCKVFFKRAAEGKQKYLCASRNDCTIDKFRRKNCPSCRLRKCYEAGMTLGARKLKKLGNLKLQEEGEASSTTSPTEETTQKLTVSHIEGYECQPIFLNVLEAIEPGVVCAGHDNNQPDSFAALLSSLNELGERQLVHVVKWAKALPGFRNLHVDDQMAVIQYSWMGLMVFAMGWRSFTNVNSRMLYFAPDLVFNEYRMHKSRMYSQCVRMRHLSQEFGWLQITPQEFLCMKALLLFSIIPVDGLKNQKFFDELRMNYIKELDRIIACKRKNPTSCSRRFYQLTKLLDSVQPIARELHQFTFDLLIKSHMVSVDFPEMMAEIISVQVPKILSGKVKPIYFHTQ
Summary of the method: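 LNCaP cells dual-transfected with the probasin luciferase reporter AAR2-luc plus the Renilla vector pRL-null. Cells treated with compound at 10 μM for 24 h with 10 nM DHT. Luminescence read and normalized to Renilla activity. Result expressed as fold induction over unstimulated baseline. Replicates from three independent experiments.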

**Q.** Which inhibition does the source give for `C[C@]12CCC=CC1=CC[C@@H]1[C@@H]2CC[C@]2(C)C(n3cnc4ccccc43)=CC[C@@H]12` here?
**A.** Active

**Q.** `C[C@]12CC[C@@H]3c4ccc(O)cc4CC[C@H]3[C@@H]1CC=C2n1cnc2ccccc21` was tested. Which inhibition did it give?
**A.** Active

**Q.** For `C[C@]12CC[C@H]3[C@@H](C[C@@H](n4ccnc4)C45CC4CC[C@]35C)[C@@H]1CC=C2n1cnc2ccccc21` (some centres not stated), which inhibition is on record?
**A.** Active

**Q.** With `C[C@]12CC[C@@H](n3ccnc3)CC1=CC[C@@H]1[C@@H]2CC[C@]2(C)C(n3cnc4ccccc43)=CC[C@@H]12` as the compound, how does the inhibition read?
**A.** Active

**Q.** For `COC(=O)c1ccc2c(c1)CC[C@@H]1[C@@H]2CC[C@]2(C)C(n3cnc4ccccc43)=CC[C@@H]12`, which inhibition is on record?
**A.** Active

**Q.** Which inhibition does the source give for `C[C@]12CC[C@H](OC(=S)n3ccnc3)CC1=CC[C@@H]1[C@@H]2CC[C@]2(C)C(n3cnc4ccccc43)=CC[C@@H]12` here?
**A.** Active

biological target: T2, Androgen receptor (Homo sapiens, UniProt P10275); assay: Inhibition of DHT-induced androgen receptor transactivation in human LNCaP cells after 24 hrs by luciferase reporter gene assay relative to control; type: cell-based; conditions: not given
T2 sequence (P10275 whole entry): T1 sequence (whole entry)

**Q.** `C[C@]12CC[C@H]3[C@@H](C[C@@H](n4ccnc4)C45CC4CC[C@]35C)[C@@H]1CC=C2n1cnc2ccccc21` (some centres not stated) was tested. Which pEC50 did it give?
**A.** 6.33

**Q.** `C[C@]12CC[C@H](OC(=S)n3ccnc3)CC1=CC[C@@H]1[C@@H]2CC[C@]2(C)C(n3cnc4ccccc43)=CC[C@@H]12` was tested. Which pEC50 did it give?
**A.** > 7.00

biological target: T3, Steroid 17-alpha-hydroxylase/17,20 lyase (Homo sapiens, UniProt P05093); assay: Inhibition of CYP17 (unknown origin); conditions: not given
T3 sequence (P05093 whole entry): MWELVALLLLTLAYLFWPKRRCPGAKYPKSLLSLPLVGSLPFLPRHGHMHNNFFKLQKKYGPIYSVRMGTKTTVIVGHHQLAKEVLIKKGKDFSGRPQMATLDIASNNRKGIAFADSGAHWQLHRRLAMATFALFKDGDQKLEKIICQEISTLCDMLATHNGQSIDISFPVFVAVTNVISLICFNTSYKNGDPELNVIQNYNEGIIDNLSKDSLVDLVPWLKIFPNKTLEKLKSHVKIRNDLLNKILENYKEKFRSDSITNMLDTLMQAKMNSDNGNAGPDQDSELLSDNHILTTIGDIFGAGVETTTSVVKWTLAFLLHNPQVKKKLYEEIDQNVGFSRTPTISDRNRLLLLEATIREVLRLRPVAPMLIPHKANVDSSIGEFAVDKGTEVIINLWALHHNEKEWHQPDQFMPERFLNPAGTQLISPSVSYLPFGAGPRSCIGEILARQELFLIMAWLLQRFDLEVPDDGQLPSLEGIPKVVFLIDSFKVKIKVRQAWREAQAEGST
Summary of the method: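 CYP17 enzyme activity measured in duplicate over a range of inhibitor concentrations. IC50 read from the dose–response curve as the concentration giving 50% inhibition.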

**Q.** How did the pIC50 turn out when `C[C@]12CC[C@@H]3c4ccc(O)cc4CC[C@H]3[C@@H]1CC=C2n1cnc2ccccc21` was run?
**A.** 4.59

**Q.** How did the pIC50 turn out when `C[C@]12CC[C@H](O)CC1=CC[C@@H]1[C@@H]2CC[C@]2(C)C(c3cccnc3)=CC[C@@H]12` [ABIRATERONE] was run?
**A.** 7.32

**Q.** With `COC(=O)c1ccc2c(c1)CC[C@@H]1[C@@H]2CC[C@]2(C)C(n3cnc4ccccc43)=CC[C@@H]12` as the compound, how does the pIC50 read?
**A.** < 4.82

test system: LNCaP; assay: Antiproliferative activity against human LNCAP cells after 7 days by MTT assay; type: functional, cell-based; conditions: 168 h
Summary of the method: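 LNCaP cell growth measured by MTT assay. GI50, the concentration giving 50% growth inhibition, was obtained by nonlinear regression of dose–response curves pooled from at least three independent experiments; SEM < 10%.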

**Q.** With `C[C@]12CC[C@@H]3c4ccc(O)cc4CC[C@H]3[C@@H]1CC=C2n1cnc2ccccc21` as the compound, how does the pIC50 read?
**A.** 5.41

**Q.** `C[C@]12CC[C@H]3[C@@H](C[C@@H](n4ccnc4)C45CC4CC[C@]35C)[C@@H]1CC=C2n1cnc2ccccc21` (some centres not stated) was tested. Which pIC50 did it give?
**A.** 5.18

**Q.** With `C[C@]12CC[C@@H](n3ccnc3)CC1=CC[C@@H]1[C@@H]2CC[C@]2(C)C(n3cnc4ccccc43)=CC[C@@H]12` as the compound, how does the pIC50 read?
**A.** 5.05

**Q.** `COC(=O)c1ccc2c(c1)CC[C@@H]1[C@@H]2CC[C@]2(C)C(n3cnc4ccccc43)=CC[C@@H]12` was tested. Which pIC50 did it give?
**A.** 5.16

**Q.** With `CNC(=O)c1ccc(N2C(=S)N(c3ccc(C#N)c(C(F)(F)F)c3)C(=O)C2(C)C)cc1F` [ENZALUTAMIDE] as the compound, how does the pIC50 read?
**A.** 5.31

**Q.** With `C[C@]12CC[C@H](OC(=S)n3ccnc3)CC1=CC[C@@H]1[C@@H]2CC[C@]2(C)C(n3cnc4ccccc43)=CC[C@@H]12` as the compound, how does the pIC50 read?
**A.** 5.02

test system: CWR22R; assay: Antiproliferative activity against human CWR22Rv1 cells after 7 days by MTT assay; type: functional, cell-based; conditions: 22Rv1, 168 h
Summary of the method: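 MTT proliferation assay in CWR22Rv1 human prostate cancer cells. GI50, the concentration causing 50% growth inhibition, was read from dose–response curves.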

**Q.** How did the pIC50 turn out when `C[C@]12CC[C@@H]3c4ccc(O)cc4CC[C@H]3[C@@H]1CC=C2n1cnc2ccccc21` was run?
**A.** 6.30

**Q.** How did the pIC50 turn out when `C[C@]12CC[C@H]3[C@@H](C[C@@H](n4ccnc4)C45CC4CC[C@]35C)[C@@H]1CC=C2n1cnc2ccccc21` (some centres not stated) was run?
**A.** 4.91

**Q.** `C[C@]12CC[C@@H](n3ccnc3)CC1=CC[C@@H]1[C@@H]2CC[C@]2(C)C(n3cnc4ccccc43)=CC[C@@H]12` was tested. Which pIC50 did it give?
**A.** 5.01

**Q.** With `COC(=O)c1ccc2c(c1)CC[C@@H]1[C@@H]2CC[C@]2(C)C(n3cnc4ccccc43)=CC[C@@H]12` as the compound, how does the pIC50 read?
**A.** 5.06

**Q.** `C[C@]12CC[C@H](OC(=S)n3ccnc3)CC1=CC[C@@H]1[C@@H]2CC[C@]2(C)C(n3cnc4ccccc43)=CC[C@@H]12` was tested. Which pIC50 did it give?
**A.** 5.12
